PubChem BioAssay AID1885 (Broad Institute, 2009)
Hit rate of the full screen: of about 300,000 compounds, about 4,400 (1.5%) were called active. What follows is part of a selection rich in actives, with near analogues and random picks from the rest. Values without a mark were called inactive.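 Rule for the calls: active = mean inhibition across valid replicates above about 55% (limit read from the data); inconclusive = mean below that limit but half or more replicates reach it; inactive = mean below it, under half of replicates reach it.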

Assay: inhibitors of intracellular T. cruzi growth, primary screen, luminescence, NIH3T3 host cells (AID 1885);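 note: signal also drops with host cell toxicity which is not excluded here; 0% = plate median of DMSO wells and 100% = zero luminescence signal; higher percent means less beta-gal luminescence so fewer parasites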
Settings: T. cruzi beta-gal in NIH3T3, luminescence, 90 h; hits give high values; concentration not given here
Method in brief: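 Read-out: Parasite load inhibition, % | Test system: Mouse NIH/3T3 fibroblasts infected with β-gal-expressing T. cruzi Tulahuen C4 | Amount: 5,000 cells/well | Medium: DMEM, 2% fetal bovine serum | Signal: GalScreen β-gal luminescence, detergent lysis, 60 min | Timing: 3 h attach, ≥90 h co-culture | Also added: Tulahuen C4 trypomastigotes, 5000/well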

Going from `Cc1ccc(S(=O)(=O)CCC(=O)Nc2nnc(CC(C)C)s2)cc1` to `COc1ccc(CNC(=O)CCCn2nc(C)c([N+](=O)[O-])c2C)cc1`, the inhibition rises from -32% to -2.92%.

Going from `COC(=O)COc1ccc2c(c1C)O/C(=C\c1ccco1)C2=O` to `O=C(CCCN1C(=O)/C(=C\c2ccco2)SC1=S)Nc1cccc2ccccc12`, the inhibition falls from 0.57% to -4.25%.

Going from `CCN1C(=O)[C@@H]2[C@@H](c3ccc(-c4ccc(OC)cc4)c(OC)c3)N3CCC[C@@]3(C(=O)OC)[C@@H]2C1=O` to `CCN1C(=O)[C@@H]2[C@@H](c3ccc(-c4cccc(Cl)c4)cc3)N3CCC[C@@]3(C(=O)OC)[C@@H]2C1=O`, the inhibition rises from -10.1% to 4.08%.

Compared with `O=C(NCC(c1cccs1)N1CCOCC1)c1cc(Cl)ccc1[N+](=O)[O-]` (stereo not drawn), `COc1cccc(NC(=O)c2nn(C34CC5CC(CC(C5)C3)C4)cc2[N+](=O)[O-])c1` is higher in inhibition: -4.39% for the first, 16.7% for the second.

First: CCOC(=O)CC1C(=O)NCCN1c1nc2c(C)cccn2c(=O)c1/C=C1\SC(=S)N(C(C)CC)C1=O (stereo not drawn)
Second: CCCCCN(C(=O)CCC(=O)OCCOc1ccc(OC)cc1)c1c(N)n(CCCC)c(=O)[nH]c1=O
The inhibition of the first is higher: 25.7% for the first, 8.8% for the second.

Going from `Fc1ccc2c(c1)C(c1cccnc1)=NNC(c1cccs1)=N2` to `c1ccc(C2=Nc3cccc4cccc(c34)N2)cc1`, the inhibition rises from -7.53% to 7.49%.

First: Fc1ccccc1N=C1Nc2cccc3cccc1c23
Second: O=C(O)c1ccccc1NC(=O)c1ccccc1-c1ccccc1C(=O)O
The inhibition of the first is lower: -4.12% for the first, -1.15% for the second.

First: CC1(C)CC(=O)C=C(N2CCCC2)C1
Second: CN(N)c1nc(N2CCCC2)nc(N2CCCC2)n1
The inhibition of the first is higher: 1.27% for the first, -9.95% for the second.

Compared with `O=C(O)CN1CCN(C(c2ccccc2)c2ccccc2)CC1`, `CN1CCN(c2ccc(NC(=O)c3ccccc3)cc2)CC1` is higher in inhibition: -9.78% for the first, -2.93% for the second.

First: Cc1ncn(C23CC4CC(CC(O)(C4)C2)C3)n1
Second: O=C(NCc1ccncc1)NC12CC3CC(CC(C3)C1)C2
The inhibition of the first is higher: 5.6% for the first, -15.8% for the second.

Going from `CCCCCCCCCCCCN1[C@@H](CC(C)=O)c2cc(F)cc(F)c2S1(=O)=O` to `COCCN1C(=O)N(c2ccc(Cl)cc2)C(=O)C1CC(=O)Nc1cc(OC)cc(OC)c1` (stereo not drawn), the inhibition falls from 39.5% to -12.9%.

Going from `CC(C)n1c(=O)[nH]c2cc(C(=O)Nc3ccccc3)ccc21` to `CNC(=O)c1ccc(NC(=O)c2cccc(C(F)(F)F)c2)cc1`, the inhibition falls from -5.92% to -8.58%.

Compared with `Cc1onc(-c2ccccc2Cl)c1C(=O)N(Cc1ccc(N(C)C)cc1)C(C)C`, `Cc1cc(NC(=O)c2ccc(F)cc2)ccc1NC(=O)c1ccco1` is lower in inhibition: 37.7% for the first, 14% for the second.

Compared with `S=C(NCc1ccc(Cl)cc1)NC1CCCCC1`, `O=C(NC1CCCC1)C1CC(=O)N(c2ccc(F)cc2)C1` (stereo not drawn) is lower in inhibition: 10.1% for the first, 5.96% for the second.

First: O=C(Nc1ccc(Sc2ccc(Br)cc2)cc1)c1ccco1
Second: N/C(=N\OC(=O)COc1ccc([N+](=O)[O-])cc1)c1ccc(Br)cc1
The inhibition of the first is lower: -17.4% for the first, -1.86% for the second.

First: Cc1c(C(=O)N2CCCC2)c(S(=O)(=O)NCC(C)c2ccccc2)c(C)n1C (stereo not drawn)
Second: Cc1nn(C)cc1S(=O)(=O)N1CCN(c2ccc(F)cc2)CC1
The inhibition of the first is lower: -5.32% for the first, 2.42% for the second.

Going from `Cc1nc(NC(=O)c2cccc(Cl)c2)sc1-c1csc(Nc2cccc(Cl)c2)n1` to `COC(=O)c1ccccc1NC(=S)NC(=O)c1ccccc1F`, the inhibition falls from -1.87% to -19.3%.

Going from `O=C(O)C1C2C=CC(C2)C1C(=O)NCc1ccccc1` (stereo not drawn) to `Cc1nn(CCOc2ccc(Br)cc2)c(C)c1[N+](=O)[O-]`, the inhibition rises from -11.6% to 10.6%.

Going from `COc1cc(C(=O)N2CCN(C3CCC(C)CC3)CC2)cc(OC)c1OC` (stereo not drawn) to `Cn1nc([N+](=O)[O-])nc1Sc1ccc(C(C)(C)C)cc1`, the inhibition rises from 25.8% to 27%.

With `CCCN(CCC)c1nc2c(C)cccn2c(=O)c1/C=C1/SC(=S)N(Cc2ccco2)C1=O` the inhibition was 68.2% (active).
With `COc1ccccc1C1=Nc2cccc3cccc(c23)N1` the inhibition was 55% (active).
For `CC1(C)CC(N2CCN(C(c3ccccc3)c3ccccc3)CC2)=CC(=[N+]2CCCCC2)C1`, the inhibition was 63.6% (active).
With `Cc1nc([N+](=O)[O-])nn1C12CC3CC(CC(Br)(C3)C1)C2` the inhibition was 59.3% (active).
In the case of `CN1CCN(c2ccc(NC(=O)c3ccc4c(c3)[nH]c(=O)n4Cc3ccc(F)cc3)cc2)CC1`, the inhibition is reported as 65.8% (active).
For `S=C(NCc1ccc(Cl)cc1)NC12CC3CC(CC(C3)C1)C2`, the inhibition was 57.1% (active).
With `CCN(CC)P(=O)(Nc1ccc(SC(F)F)cc1)c1ccc(N(C)C)cc1NC(=O)c1ccco1` (stereo not drawn) the inhibition was 68.4% (active).
With `O=C(Nc1ccc(-c2csc(Nc3cccc(C(F)(F)F)c3)n2)cc1)c1cccc(C(F)(F)F)c1` the inhibition was 58.5% (active).
For `O=C(NC(=S)Nc1ccccc1C(=O)O)c1ccc(-c2ccc(Br)cc2)o1`, the inhibition was 61.6% (active).
With `NC(=O)Cn1nc([N+](=O)[O-])nc1Oc1ccc(Br)cc1` the inhibition was 88.1% (active).
